Screening data (PubChem BioAssay)
dFosB act: activators of delta FosB homodimer, primary screen, biochemical, fluorescence polarization, TAMRA-CDK5 oligo, single point | 340,000 compounds, 0.99% hits | AID 493131, 2011 | purified delta FosB; percent of positive-control signal above neutral wells | Protein FosB (Mus musculus), P13346 | activation, % at 25 µM;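 active = mean activation above about 17%, with every replicate also reaching it, limit read from the data, passing the limit was not always enough; inconclusive = only one of the two conditions met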
S100A4 inh HTS: inhibitors of S100A4-myosin IIA peptide binding, primary screen, biochemical, fluorescence polarization, TAMRA-MyoIIA peptide. Protein S100-A4 (Homo sapiens), P26447. inhibition, % at 10.7 µM. 360,000 compounds, 0.14% hits;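 active = mean inhibition of at least 70% across replicates, with every replicate also reaching that level; inconclusive = mean inhibition reaches 70% but some replicates fall short; inactive = mean inhibition below 70%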
Target sequence (P26447 whole entry, looked up): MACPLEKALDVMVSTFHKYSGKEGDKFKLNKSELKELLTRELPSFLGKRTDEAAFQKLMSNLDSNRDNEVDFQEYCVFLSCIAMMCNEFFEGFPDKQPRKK
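incubation = readout 5 min after mixing, signal stable up to 60 min | system = S100A4 monomer protein | buffer or medium = HEPES pH 7.2 with CaCl2, KCl, NaCl, DTT, Triton | benchmarks = neutral control DMSO, positive control TFP | also added = fluorescent myosin IIA peptide, 5 nM | compound dosing = one concentration per compound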
RAD52 anneal inh: RAD52 DNA annealing inhibitors, primary screen, biochemical, FRET, single point, set 2; DNA repair protein RAD52 homolog (Homo sapiens), P43351; recombinant RAD52 DNA annealing, FRET fluorescence; inhibition, % at 18.7 µM; 360,000 compounds, 0.46% hits;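 active = every replicate showing at least 50% inhibition; inconclusive = mean inhibition at least 50% but not in every replicate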
Target sequence (P43351 whole entry, looked up): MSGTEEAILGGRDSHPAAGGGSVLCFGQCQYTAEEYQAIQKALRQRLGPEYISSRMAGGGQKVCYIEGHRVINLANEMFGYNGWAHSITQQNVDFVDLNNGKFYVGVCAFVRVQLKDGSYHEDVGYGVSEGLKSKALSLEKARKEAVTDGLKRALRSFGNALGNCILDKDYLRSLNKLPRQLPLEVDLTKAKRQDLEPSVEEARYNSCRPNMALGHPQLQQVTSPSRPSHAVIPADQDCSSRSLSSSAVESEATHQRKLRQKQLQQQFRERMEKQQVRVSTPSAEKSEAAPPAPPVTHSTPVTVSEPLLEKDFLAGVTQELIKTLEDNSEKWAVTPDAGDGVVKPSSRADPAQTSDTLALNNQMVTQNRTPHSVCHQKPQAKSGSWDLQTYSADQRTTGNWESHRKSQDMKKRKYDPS
RAD54 inh: inhibitors of human RAD54 branch migration, primary screen, biochemical, fluorescence, single point; inhibition, % at 10.4 µM; RAD54 Holliday junction branch migration, FAM/BHQ fluorescence; DNA repair and recombination protein RAD54-like (Homo sapiens), Q92698; AID 602329, 2012; 360,000 compounds, 0.14% hits;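 active = mean normalized replicate activity at least 40 and at least half of replicates scoring 40 or more; inconclusive = only one of the two criteria met; inactive = mean below 40 and under half of replicates reaching 40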;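 note: 0% = median of neutral control wells and 100% = median of positive control wells; inhibitors cause a drop in the FAM fluorescence signal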
MLL AF4-AF9 inh: inhibitors of AF4 peptide binding to AF9, primary screen, biochemical, AlphaScreen, biotin-AF4 peptide, FLAG-AF9, single point. 350,000 compounds, 0.47% hits. Protein AF-9 (Homo sapiens), P42568. inhibition, % at 10 µM;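 active = every replicate reaching a set inhibition limit, whatever the replicate mean, cut at about 25% in these data; inconclusive = mean inhibition reaches that limit but some replicates miss it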;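 note: 0% = plate neutral control median and 100% = total signal loss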
Rad54 DNA ctr: DNA binding of candidate compounds, dose response, artefact control for RAD54 inhibitor project, biochemical, fluorescence polarization, cherry-pick | shares compounds with RAD54 inh | Acridine orange-DNA displacement, 20 min | AC50, µM (series often up to 35 µM), inactives show at the highest dose activity change, negative = DNA binding | 460 compounds, 8% hits | AID 651673, 2012;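 active = signal drop giving an AC50 within twice the top valid tested concentration of each sample, actives reach about 35 µM in these data; inactive = activity opposite to expected, plus the rest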;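 note: polarization loss reports compound binding to salmon sperm DNA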
Alpha interfer: AlphaScreen signal interference counter-screen, dose response, artefact control, biochemical, cherry-picked samples, luminescence; shares compounds with MLL AF4-AF9 inh; 530 compounds, 45% hits; AC50, µM (titrated, usually from 12 µM), for inactives: at the highest dose activity change, negative = inhibition; cut-off not given, nearly all actives have AC50 up to about 14 µM
RAD52 DNA ctr: DNA-binding compounds via dye displacement, dose response, artefact control for RAD52 inhibitor project, biochemical, fluorescence polarization, cherry-pick; 1,000 compounds, 8% hits; Salmon sperm DNA/acridine orange FP displacement; shares compounds with RAD52 anneal inh; AID 652128, 2013; AC50, µM;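 active = fitted half-maximal concentration for signal loss at or below twice the highest dose tested, in every separate run, actives reach about 64 µM in these data; inconclusive = runs disagree, or flat partial signal loss, or poor fit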
The depositor's hits bear a star; i = inactive; u = inconclusive; x = no result shown. Hits are enriched below; roughly 1.5% of the tested compounds scored in any of these assays.

SMILES	dFosB act	S100A4 inh HTS	RAD52 anneal inh	RAD54 inh	MLL AF4-AF9 inh	others
C[C@H](CO)N1C[C@H](C)[C@H](CN(C)Cc2ccc(C(F)(F)F)cc2)Oc2ccc(NC(=O)CCC(F)(F)F)cc2C1=O	x	-1	-13	4	-6
CCN1CCN(c2cc(C)c3cc(NC(=S)N4CCCCC4)ccc3n2)CC1	-6	-4	85*	u	19	Rad54 DNA ctr=-11%;RAD52 DNA ctr=i
COc1cccc(-c2ccc([C@@H]3[C@H]4CN(C(=O)C5CCC5)CC(=O)N4[C@H]3CO)cc2)c1	x	9	5	x	-7
Fc1cccc(CN2C[C@@H]3N[C@H](C2)C3c2ccc(-c3cncnc3)cc2)c1 (stereo partly specified)	x	14	22	x	0
CC1C/C(=C/c2cccs2)C(=O)/C(=C/c2cccs2)C1 (stereo unspecified)	1	6	-76	x	u	Alpha interfer=-20%
CCN(CC)c1ccc(N=C2C(=O)Nc3ccccc32)cc1	-4	-16	-17	6	57*	Alpha interfer=12µM*
CCN1CCCC1CNC(=O)c1ccc2c(c1)NC(=O)/C(=C\c1ccc(OC)c(OC)c1)S2 (stereo unspecified)	44*	-7	73*	69*	40*	Rad54 DNA ctr=-3%;RAD52 DNA ctr=i
C[C@@H]1CCCCO[C@@H](CN(C)S(=O)(=O)c2ccc(Cl)cc2)[C@@H](C)CN([C@H](C)CO)C(=O)c2cc(NC(=O)Nc3ccccc3)ccc2O1	x	-3	0	-7	-1
Cc1ccc(/C=C2/Sc3ccccc3N(CC(=O)NCC3CCCO3)C2=O)cc1 (stereo unspecified)	-12	x	x	-2	x
COc1ccccc1C#Cc1ccc([C@H]2[C@@H](C#N)N(C(=O)C3CC3)[C@@H]2CO)cc1	x	8	-4	2	-1
O=C(CN1CCCCC1)n1c2ccccc2c2ccccc21	12	8	61*	100*	x	Rad54 DNA ctr=2%;RAD52 DNA ctr=i
CCCN(C)C[C@H]1OCCCC[C@H](C)Oc2ccc(NS(=O)(=O)c3ccc(OC)cc3)cc2C(=O)N([C@H](C)CO)C[C@H]1C	x	-7	20	7	2
CN1/C(=C\C=N\O)C(C)(C)c2ccccc21	4	-10	-61	-2	2
CC(=O)NC(c1cccc([N+](=O)[O-])c1)c1ccc2cccnc2c1O (stereo unspecified)	-11	0	-19	-8	1
COc1cc(/C=N/NC(=O)c2ccncc2)ccc1OC(=O)c1ccccc1Cl	-20	-21	-2	x	4
O=C(C[C@H]1C[C@@H]2c3cc(NS(=O)(=O)c4ccc(F)cc4)ccc3O[C@@H]2[C@@H](CO)O1)NCc1ccc(-c2ccccc2)cc1	x	11	2	8	1
CCC(=O)N1CC2(C1)CN(C(=O)Cc1ccccc1)[C@H](CO)c1c2c2ccc(OC)cc2n1C	x	6	2	x	1
C#CCOCCOCCOCCNc1nc(N2CCN(C(=O)[C@H](CCCCN)n3cc(CCCC)nn3)CC2)nc(N2CCN(C(=O)[C@H](CCCCN)n3cc(CCCC)nn3)CC2)n1	15	-4	-39	10	26*	Alpha interfer=-12%
C[C@@H]1CN([C@H](C)CO)C(=O)c2c(c3ccccc3n2C)-c2ccccc2CO[C@H]1CN(C)C(=O)Nc1ccnc(N2CCOCC2)c1	x	-3	11	x	-4
C[C@H]1CN([C@@H](C)CO)C(=O)c2cc(NC(=O)C3CCCCC3)ccc2O[C@@H]1CN(C)Cc1ccc(Cl)c(Cl)c1	x	11	-28	0	0
COc1cc2nc(N(C)C)nc(N)c2cc1OC	-8	x	x	94*	x	Rad54 DNA ctr=i
Cc1noc(C)c1NC(=O)Nc1ccc2c(c1)C(=O)N([C@H](C)CO)C[C@H](C)[C@@H](CN(C)C(=O)Nc1ccc3c(c1)OCO3)OCCCC[C@@H](C)O2	x	-8	14	-13	0
CN(C)CCOc1nc(-c2ccccc2)nc2c1oc1ccccc12	-15	x	x	81*	x	Rad54 DNA ctr=i
OCCNc1c2ccccc2nc2ccccc12	20*	6	79*	x	-2	RAD52 DNA ctr=60µM*
O=C(NC1CCCCC1)C(c1cccnc1)N(C(=O)CCl)c1cccc(Cl)c1 (stereo unspecified)	9	5	46	10	39*	Alpha interfer=-21%
SMILES	dFosB act	S100A4 inh HTS	RAD52 anneal inh	RAD54 inh	MLL AF4-AF9 inh	others
Cc1ccc(S(=O)(=O)N(C)C[C@H]2Oc3ccc(NC(=O)Nc4ccc(F)cc4)cc3C(=O)N([C@H](C)CO)C[C@@H]2C)cc1	x	-6	30	1	1
CC(C)NC(=O)N(C)C[C@H]1Oc2c(NC(=O)NC3CCCCC3)cccc2C(=O)N([C@@H](C)CO)C[C@@H]1C	x	8	1	-4	-1
CCCN(CCC)CCCNC(=S)Nc1ccc2nc(N3CCN(C)CC3)cc(C)c2c1	12	0	75*	63*	17	Rad54 DNA ctr=-9%;RAD52 DNA ctr=i
COc1cc(NCCCCCCN)c2ncccc2c1OC	18*	28	63*	x	43*	Alpha interfer=-30%;RAD52 DNA ctr=i
COc1cc2nc(Nc3ccc(F)cc3)nc(N)c2cc1OC	21*	-2	62*	59*	13	Rad54 DNA ctr=11%;RAD52 DNA ctr=59µM*
O=C1CN(Cc2ccc(F)cc2)C[C@H]2[C@@H](c3ccc(Br)cc3)[C@@H](CO)N12	x	3	6	x	-16
Cc1c(C)n(CCN(C)C)c2ccc(C(=O)OCCN(C)C)cc12	20*	-6	103*	104*	12	Rad54 DNA ctr=i;RAD52 DNA ctr=i
Cc1nc(C(=O)O)cc2c1[nH]c1ccccc12	-6	-7	-39	-4	-3
CCC(=O)Nc1ccc2c(c1)C(=O)N(C)[C@H]1CC[C@H](CC(=O)N3CCc4ccccc4C3)O[C@H]1CO2	x	-16	1	-12	0
CN(C)CCNc1ncnc2c1sc1nc(-c3ccccc3)c3c(c12)CCCC3	-33	-14	70*	7	u	Alpha interfer=-14%;RAD52 DNA ctr=i
Cc1cc(C)c2nc(C)cc(Nc3ccc(C(=O)NCCO)cc3)c2c1	-1	-3	6	50*	-1	Rad54 DNA ctr=-22%
CCN1CCN(c2cc(C)c3cc(NC(=S)N4CCN(c5ccc(F)cc5)CC4)ccc3n2)CC1	1	-1	-7	-5	6
COc1ccc(NC(=O)N(CCCN2CCOCC2)Cc2cccnc2)c(OC)c1	-3	-1	-7	7	-1
